Measured values published in ChEMBL document CHEMBL1152650, “Synthesis and in vitro evaluation of pteridine analogues as monoamine oxidase B and nitric oxide synthase inhibitors” (Bioorg Med Chem, 2009).
pIC50, pKi: −log10 of the molar value.

Tests used:
[1] = Inhibition of MAOB from baboon liver by spectrophotometry; parameters: species or system Papio hamadryas
In short: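 Mitochondrial fraction of baboon liver (no MAO-A activity, so no clorgyline), 0.15 mg protein/mL in 100 mM sodium phosphate pH 7.4. Substrate MMTP 50 µM, 4% DMSO final. Incubated 37 °C for 10 min, then stopped with perchloric acid and centrifuged. MMDP+ read at 420 nm. At least eight concentrations over 3 orders of magnitude; IC50 from sigmoidal fit, mean ± SEM of duplicates.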

[2] = Inhibition of NOS in Sprague-Dawley rat brain homogenate assessed as conversion of oxy-hemoglobin to met-hemoglobin; assay type: tissue-based
In short: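 Brain of male Sprague-Dawley rat homogenised in HEPES/sucrose/EDTA/DTT with protease inhibitors and PMSF; the 12,000g supernatant is the enzyme source. Mix holds 500 µM HEPES, 250 µM CaCl2, homogenate from 2.36 mg tissue and 5% DMSO. Pre-incubated 3 min at 37 °C, then started with oxyHb 1.09 µM, NADPH 100 µM and L-arginine 100 µM. Scanned 390–430 nm every 10 s for 10 min; metHb taken as A401−A411. IC50 from rate versus log concentration.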

[3] = species on record: Papio hamadryas; assay: Inhibition of MAOB from baboon liver at 30 uM by spectrophotometry
[4] = species on record: Rattus norvegicus; assay: Ratio of IC50 for aminoguanidine to IC50 for drug for NOS in Sprague-Dawley rat brain homogenate; assay type: tissue-based
[5] = species on record: Papio hamadryas; assay: Inhibition of MAOB from baboon liver at 100 uM by spectrophotometry
[6] = target: T1, Amine oxidase [flavin-containing] B (Mus musculus, UniProt Q8BW75); assay: Inhibition of mouse brain MAOB
T1 sequence (Q8BW75 whole entry): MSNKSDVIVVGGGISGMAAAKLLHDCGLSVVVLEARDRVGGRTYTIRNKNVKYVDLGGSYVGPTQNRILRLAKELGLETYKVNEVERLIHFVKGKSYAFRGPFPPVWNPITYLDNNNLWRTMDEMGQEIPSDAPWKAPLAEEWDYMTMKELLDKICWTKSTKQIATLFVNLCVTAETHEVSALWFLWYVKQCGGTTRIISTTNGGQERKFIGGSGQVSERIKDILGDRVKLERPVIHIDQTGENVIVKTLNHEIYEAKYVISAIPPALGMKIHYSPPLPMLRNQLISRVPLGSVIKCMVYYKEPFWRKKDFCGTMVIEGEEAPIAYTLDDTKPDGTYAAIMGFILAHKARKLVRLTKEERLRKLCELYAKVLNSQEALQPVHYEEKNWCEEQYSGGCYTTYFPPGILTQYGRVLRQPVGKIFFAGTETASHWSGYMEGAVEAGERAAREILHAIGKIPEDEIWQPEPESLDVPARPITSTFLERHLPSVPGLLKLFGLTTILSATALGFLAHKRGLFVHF

[7] = Inhibition of recombinant NOS from rat brain

pIC50 [1]	pKi [1]	pIC50 [2]	Compound	also measured
		3.33	Cn1c(N)c(/N=C/c2ccccc2)c(=O)n(C)c1=O	inhibition [3]: 17.8%; Ratio IC50 [4]: 23
5.15	5.39	2.16	Cn1c(N)c(/N=C/c2cccc(Cl)c2)c(=O)n(C)c1=O	
6.22	6.46	3.24	Cn1c(N)c(/N=C/C=C/c2cccc(Cl)c2)c(=O)n(C)c1=O	
4.92	5.16		Cn1c(N)c(/N=C/C=C/c2ccccc2)c(=O)n(C)c1=O	

More lines, now with the values behind:

Compound	pIC50 [1]	pKi [1]	pIC50 [2]	also measured
Cn1c(=O)c2nc(-c3cccc(Cl)c3)cnc2n(C)c1=O	5.31	5.55		
Cn1c(=O)c2nc(-c3ccccc3)cnc2n(C)c1=O			3.35	inhibition [5]: 12.2%; Ratio IC50 [4]: 23
Cn1c(=O)c2c(nc(/C=C/c3cccc(Cl)c3)n2C)n(C)c1=O				pKi [6]: 7.00
Nc1nc(N)c2c(n1)NCC(c1ccccc1)N2 (configuration not stated)				pIC50 [7]: 5.22
Cn1c(=O)c2nc(/C=C/c3cccc(Cl)c3)cnc2n(C)c1=O	6.50	6.74	2.98	
C[C@H](O)[C@H](O)C1CNc2nc(N)nc(N)c2N1 (some centres not stated)				pKi [7]: 7.89
